Where “and” joins values, the source holds several entries; their conditions need not be identical. Identical values can stand only once. Entries after “also recorded” stand apart in the source; their conditions may differ.
Key:
[1] = aqueous conditions; cited from earlier work
[2] = test system: HeLa cervical cancer cell line; conditions: cited from earlier work
[3] = test system: NCI/ADR-RES drug-resistant xenograft; conditions: systemic administration; no reference given; cited from earlier work
[4] = target: T1, purified porcine brain tubulin (Sus scrofa, UniProt P02554); conditions: cited from earlier work
T1 sequence (P02554 whole entry): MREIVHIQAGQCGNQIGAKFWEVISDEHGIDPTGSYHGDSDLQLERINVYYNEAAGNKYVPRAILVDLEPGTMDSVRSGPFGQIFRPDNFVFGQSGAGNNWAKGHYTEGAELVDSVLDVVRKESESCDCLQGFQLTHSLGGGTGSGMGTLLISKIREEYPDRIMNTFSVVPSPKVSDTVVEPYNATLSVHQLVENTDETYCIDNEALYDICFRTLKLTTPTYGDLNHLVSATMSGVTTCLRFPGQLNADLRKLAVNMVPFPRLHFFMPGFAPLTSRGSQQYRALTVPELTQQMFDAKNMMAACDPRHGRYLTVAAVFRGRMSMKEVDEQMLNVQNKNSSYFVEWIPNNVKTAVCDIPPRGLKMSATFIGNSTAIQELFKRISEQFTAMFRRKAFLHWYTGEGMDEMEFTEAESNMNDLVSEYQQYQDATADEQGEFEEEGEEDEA
T1 sequence (P02550 whole entry partner): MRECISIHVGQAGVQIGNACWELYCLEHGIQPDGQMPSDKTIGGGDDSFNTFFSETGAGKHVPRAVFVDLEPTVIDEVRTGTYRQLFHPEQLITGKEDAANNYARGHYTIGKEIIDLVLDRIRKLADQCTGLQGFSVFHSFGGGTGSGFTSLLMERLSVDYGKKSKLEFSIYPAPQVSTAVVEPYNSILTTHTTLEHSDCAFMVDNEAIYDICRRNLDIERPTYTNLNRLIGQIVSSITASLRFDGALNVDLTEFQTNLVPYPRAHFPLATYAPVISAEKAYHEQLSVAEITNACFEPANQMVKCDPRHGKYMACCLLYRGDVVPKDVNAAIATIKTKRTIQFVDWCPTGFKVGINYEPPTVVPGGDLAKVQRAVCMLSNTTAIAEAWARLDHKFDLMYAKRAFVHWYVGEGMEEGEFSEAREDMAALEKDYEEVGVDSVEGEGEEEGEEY

[5] = plasma / in vivo; cited from earlier work
[6] = compared to 3; cited from earlier work
[7] = target: T1, purified porcine brain tubulin; assay: Tubulin polymerization, turbidimetric at 340 nm; assay type: biochemical; conditions: 5 μM compound, tubulin 2 mg/mL, 37°C
Method in brief: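 Test compound at 5 μM, a reference taccalonolide at 5−20 μM, or vehicle (1% EtOH). Samples were prepared on ice, then warmed to 37 °C to start polymerization. Rate and extent were followed turbidimetrically at 340 nm.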

Initial dose tolerance = assay type: in vivo, mice; conditions: systemic (ip), drug-sensitive or -resistant xenograft models
[8] = test system: NCI/ADR-RES drug-resistant xenograft; assay type: in vivo; conditions: for days with statistically significant effects vs paclitaxel-treated tumors / tumor growth following the first drug administration on day 0: intratumoral; for first day of statistically significant difference vs vehicle-treated tumors: intratumoral 20 μg on days 0, 3, 6, 10, 14, two-way ANOVA, Tukey; for persistence of antitumor efficacy after the final dose: intratumoral injection, paclitaxel-resistant tumor; for tumor growth following the first drug administration on day 0: 20 μg 21 or 26, 40 μg paclitaxel
[9] = Hydrolytic stability in aqueous solution; assay type: physicochemical; conditions: 10 mg in 1:1 EtOH-PBS, 36 h, room temperature
Method in brief: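 Test compound stirred in 1× PBS–EtOH; the mixture was then vacuum-dried and extracted with CH3CN. The hydrolysis product was isolated by semipreparative C18 HPLC eluted with 60−100% CH3CN/H2O containing 0.1% formic acid. Isolated yield was the read-out.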

## CC(=O)O[C@@H]1[C@H]2[C@H]3[C@H]([C@H](OC(C)=O)[C@H](OC(C)=O)[C@]2(C)[C@H]2[C@H](C)[C@H]4O[C@]45OC(=O)[C@@](C)(O)[C@]5(C)[C@H]12)[C@]1(C)[C@H](C[C@@H]2O[C@@H]2[C@@H]1OC(C)=O)C(=O)[C@@H]3O [Compound 3, taccalonolide AF]
[1]
  hydrolysis of C-15 acetoxy group: readily hydrolyzed to generate 4 under aqueous conditions
[2]
  potency relative to 1: over 200 fold
[3]
  efficacy in the taxane-resistant model: has efficacy in this taxane-resistant model with systemic administration
[4]
  effect on polymerization of purified tubulin: directly stimulates the polymerization of purified tubulin

## CC(=O)O[C@H]1[C@H]2[C@H]([C@@H]3[C@@H](O)[C@@H]4[C@H]([C@H](C)[C@H]5O[C@]56OC(=O)[C@@](C)(O)[C@]46C)[C@@]3(C)[C@H]1OC(C)=O)[C@@H](O)C(=O)[C@H]1C[C@@H]3O[C@@H]3[C@H](OC(C)=O)[C@]21C [Compound 4, taccalonolide AJ]
[5]
  half-life: lower in vivo half-life; also recorded: shorter plasma half-life
[6]
  microsomal clearance: higher microsomal clearance; also recorded: increased rate of microsomal clearance as compared to 3

## CC(=O)O[C@H]1[C@H]2[C@H]([C@@H]3[C@@H](OC(=O)C4CC4)[C@@H]4[C@H]([C@H](C)[C@H]5O[C@]56OC(=O)[C@@](C)(O)[C@]46C)[C@@]3(C)[C@H]1OC(C)=O)[C@@H](O)C(=O)[C@H]1C[C@@H]3O[C@@H]3[C@H](OC(C)=O)[C@]21C [Compound 19]
[7]
  extent of tubulin polymerization compared with 4: comparable levels of tubulin polymerization compared to an equivalent concentration of 4
Initial dose tolerance
  antitumor effects during MTD evaluations: lack of observable antitumor effects

## CC(=O)O[C@H]1[C@H]2[C@H]([C@@H]3[C@@H](OC(=O)C(C)C)[C@@H]4[C@H]([C@H](C)[C@H]5O[C@]56OC(=O)[C@@](C)(O)[C@]46C)[C@@]3(C)[C@H]1OC(C)=O)[C@@H](O)C(=O)[C@H]1C[C@@H]3O[C@@H]3[C@H](OC(C)=O)[C@]21C [Compound 20]
[7]
  extent of tubulin polymerization compared with 4: comparable levels of tubulin polymerization compared to an equivalent concentration of 4
Initial dose tolerance
  antitumor effects during MTD evaluations: lack of observable antitumor effects

## CC(=O)O[C@H]1[C@H]2[C@H]([C@@H]3[C@@H](OC(=O)CC(C)C)[C@@H]4[C@H]([C@H](C)[C@H]5O[C@]56OC(=O)[C@@](C)(O)[C@]46C)[C@@]3(C)[C@H]1OC(C)=O)[C@@H](O)C(=O)[C@H]1C[C@@H]3O[C@@H]3[C@H](OC(C)=O)[C@]21C [Compound 21]
[7]
  extent of tubulin polymerization compared with 4: greater extent of tubulin polymerization than equivalent concentrations of 4
[8]; 31 days after the final dose, intratumoral 20 μg
  first day on which a tumor reached 1,500 mm^3: 45 days
[8]
  days with statistically significant effects vs paclitaxel-treated tumors: 12 to 14 days
  first day of statistically significant difference vs vehicle-treated tumors: 10 days
  persistence of antitumor efficacy after the final dose: at least 30 days
  tumor growth following the first drug administration on day 0: abruptly slowed
Initial dose tolerance
  antitumor effects during MTD evaluations: lack of observable antitumor effects

## CC(=O)O[C@H]1[C@H]2[C@H]([C@@H]3[C@@H](OC(=O)C(C)(C)C)[C@@H]4[C@H]([C@H](C)[C@H]5O[C@]56OC(=O)[C@@](C)(O)[C@]46C)[C@@]3(C)[C@H]1OC(C)=O)[C@@H](O)C(=O)[C@H]1C[C@@H]3O[C@@H]3[C@H](OC(C)=O)[C@]21C [Compound 22]
Initial dose tolerance
  antitumor effects during MTD evaluations: lack of observable antitumor effects

## CC(=O)O[C@H]1[C@H]2[C@H]([C@@H]3[C@@H](OC(=O)c4ccc5c(c4)C(=O)c4ccccc4C5=O)[C@@H]4[C@H]([C@H](C)[C@H]5O[C@]56OC(=O)[C@@](C)(O)[C@]46C)[C@@]3(C)[C@H]1OC(C)=O)[C@@H](O)C(=O)[C@H]1C[C@@H]3O[C@@H]3[C@H](OC(C)=O)[C@]21C [Compound 24]
[9]
  hydrolysis to 4, yield: 67.4% and 67%

## CC(=O)O[C@H]1[C@H]2[C@H]([C@@H]3[C@@H](O)[C@@H]4[C@H]([C@H](C)[C@H]5O[C@]56OC(=O)[C@@](C)(O)[C@]46C)[C@@]3(C)[C@H]1OC(C)=O)[C@@H](OC(=O)CC(C)C)C(=O)[C@H]1C[C@@H]3O[C@@H]3[C@H](OC(C)=O)[C@]21C [Compound 26]
[7]
  extent of tubulin polymerization compared with 4: greater extent of tubulin polymerization than equivalent concentrations of 4
[8]; four tumors, intratumoral 20 μg
  growth of tumors with smaller initial volumes (130 – 233 mm^3): did not increase in size even by day 54
[8]
  days with statistically significant effects vs paclitaxel-treated tumors: 12 to 14 days
  first day of statistically significant difference vs vehicle-treated tumors: 12 days
  persistence of antitumor efficacy after the final dose: at least 30 days
  tumor growth following the first drug administration on day 0: abruptly slowed
Initial dose tolerance
  antitumor effects during MTD evaluations: lack of observable antitumor effects

## CC(=O)O[C@H]1[C@H]2[C@H]([C@@H]3[C@@H](O)[C@@H]4[C@H]([C@H](C)[C@H]5O[C@]56OC(=O)[C@@](C)(O)[C@]46C)[C@@]3(C)[C@H]1OC(C)=O)[C@@H](OC(=O)C(C)(C)C)C(=O)[C@H]1C[C@@H]3O[C@@H]3[C@H](OC(C)=O)[C@]21C [Compound 27]
[7]
  extent of tubulin polymerization compared with 4: comparable levels of tubulin polymerization compared to an equivalent concentration of 4

## CC(=O)O[C@H]1C(=O)[C@@]2(C)[C@H]([C@H](OC(=O)c3ccccc3)[C@]3(O)C[C@H](OC(=O)[C@H](O)[C@@H](NC(=O)c4ccccc4)c4ccccc4)C(C)=C1C3(C)C)[C@]1(OC(C)=O)CO[C@@H]1C[C@@H]2O [paclitaxel, reference compound]
[8]; intratumoral 40 μg
  tumor growth rate compared with vehicle up to day 14: not different statistically
[8]
  tumor growth following the first drug administration on day 0: unaffected
